Common to all, as to assay type: ADME
One series has as its target T1, PEPT1 (Homo sapiens, UniProt P46059).
T1 sequence (P46059 whole entry): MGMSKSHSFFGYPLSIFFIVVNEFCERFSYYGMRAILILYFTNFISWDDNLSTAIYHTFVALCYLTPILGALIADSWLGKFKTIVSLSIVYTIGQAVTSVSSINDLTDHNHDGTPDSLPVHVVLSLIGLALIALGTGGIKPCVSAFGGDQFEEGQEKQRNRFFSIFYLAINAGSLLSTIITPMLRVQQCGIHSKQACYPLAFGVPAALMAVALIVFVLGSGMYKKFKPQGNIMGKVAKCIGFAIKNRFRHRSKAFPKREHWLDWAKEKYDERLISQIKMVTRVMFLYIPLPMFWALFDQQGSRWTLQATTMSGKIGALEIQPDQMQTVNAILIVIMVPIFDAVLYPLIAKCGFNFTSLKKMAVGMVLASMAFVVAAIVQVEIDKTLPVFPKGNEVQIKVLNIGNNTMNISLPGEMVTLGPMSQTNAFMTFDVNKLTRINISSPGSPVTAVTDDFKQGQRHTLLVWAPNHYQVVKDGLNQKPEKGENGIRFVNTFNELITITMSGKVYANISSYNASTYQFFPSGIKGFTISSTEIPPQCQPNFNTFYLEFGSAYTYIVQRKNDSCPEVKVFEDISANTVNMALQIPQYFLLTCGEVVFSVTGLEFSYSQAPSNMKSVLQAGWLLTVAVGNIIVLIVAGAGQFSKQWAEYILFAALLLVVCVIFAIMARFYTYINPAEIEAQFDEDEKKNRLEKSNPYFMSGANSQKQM
Nature of the series: Drug uptake in Pichia pastoris GS115 expressing human recombinant PEPT1 at 5 uM after 30 mins by dual-channel liquid scintillation counting analysis relative to vector control. The settings on record: read-out: FC. In outline: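 5.0 µM radiolabelled substrate ([3H]GlySar or [14C]oseltamivir) is incubated 30 min at 24°C with induced transformants in 100 mM potassium phosphate pH 6.5. Cell-associated radioactivity is counted by scintillation after standing 24 h and normalised to OD600. Results are compared with pPIC3.5K vector-alone cells. Mean ± SE (n=6).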

For series [1], the target named is T2, Solute carrier family 15 member 1 (Rattus norvegicus, UniProt P51574).
T2 sequence (P51574 whole entry): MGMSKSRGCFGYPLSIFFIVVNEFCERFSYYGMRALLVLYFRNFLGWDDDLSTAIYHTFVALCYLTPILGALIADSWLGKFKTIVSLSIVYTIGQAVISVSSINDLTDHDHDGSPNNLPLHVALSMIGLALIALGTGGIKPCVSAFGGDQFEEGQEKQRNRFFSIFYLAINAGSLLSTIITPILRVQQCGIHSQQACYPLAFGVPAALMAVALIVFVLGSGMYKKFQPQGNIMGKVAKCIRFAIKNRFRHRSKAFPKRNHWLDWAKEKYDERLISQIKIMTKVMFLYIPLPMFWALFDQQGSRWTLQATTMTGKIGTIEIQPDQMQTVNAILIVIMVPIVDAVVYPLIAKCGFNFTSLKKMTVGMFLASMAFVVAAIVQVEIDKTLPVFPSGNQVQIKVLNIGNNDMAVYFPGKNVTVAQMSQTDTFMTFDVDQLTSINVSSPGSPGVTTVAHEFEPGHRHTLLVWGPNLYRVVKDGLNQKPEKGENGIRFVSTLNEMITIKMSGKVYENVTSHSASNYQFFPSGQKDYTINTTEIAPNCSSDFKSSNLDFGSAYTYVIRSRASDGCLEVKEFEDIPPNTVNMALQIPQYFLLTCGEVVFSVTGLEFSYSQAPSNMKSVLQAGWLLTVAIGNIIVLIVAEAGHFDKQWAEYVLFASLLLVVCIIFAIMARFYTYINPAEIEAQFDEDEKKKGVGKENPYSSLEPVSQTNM
Nature of the series: Drug uptake in Pichia pastoris GS115 expressing rat recombinant PEPT1 at 5 uM after 30s by dual-channel liquid scintillation counting analysis in presence of cephradine relative to control. The settings on record: 0.5 min. The gist of the method: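 Rat PEPT1 (pPIC3.5K-rPept1) in GS115 His+Mut+ transformant, methanol-induced 20-24 hr in BMMY at 30°C, washed into 100 mM potassium phosphate pH 6.5. [3H]GlySar final 5.0 µM with inhibitor at 10 mM, 30 sec at 24°C. Counts taken by liquid scintillation after 24 hr standing. Values are vector-subtracted and given as % of buffer control. Mean ± SE, n=3.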

Series [2] has as its target T3, Solute carrier family 15 member 1 (Homo sapiens, UniProt P46059).
T3 sequence (P46059 whole entry): T1 sequence (P46059 whole entry)
Put plainly: Drug uptake in Pichia pastoris GS115 expressing human recombinant PEPT1 at 5 uM after 30s by dual-channel liquid scintillation counting analysis in presence of SITS relative to control. The settings on record: 0.5 min. In outline: (§1)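 [3H]GlySar 5.0 µM final, 30-s uptake at 24°C in 100 mM potassium phosphate pH 6.5, with or without a potential inhibitor at 10 mM. Cells are methanol-induced transformants. Values are vector-subtracted and expressed as percent of buffer control. Mean ± SE (n=3). ANOVA with Dunnett's test.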

Series [3] concerns the target T3, Solute carrier family 15 member 1. Put plainly: Drug uptake in Pichia pastoris GS115 expressing human recombinant PEPT1 at 5 uM after 30s by dual-channel liquid scintillation counting analysis in presence of acyclovir relative to control. The settings on record: 0.5 min. In outline:
as §1

The target is the same in series [4]. Put plainly: Drug uptake in Pichia pastoris GS115 expressing human recombinant PEPT1 at 5 uM after 30s by dual-channel liquid scintillation counting analysis in presence of valacyclovir relative to control. The settings on record: 0.5 min. In outline:
as §1

This note sets out measurements from ChEMBL document CHEMBL3526053, “Species-dependent uptake of glycylsarcosine but not oseltamivir in Pichia pastoris expressing the rat, mouse, and human intestinal peptide transporter PEPT1” (Drug Metab Dispos, 2012).

Regarding `[3H]C(C(=O)O)N(C)C(=O)CN` (stereo not given), the uptake ratio at 0.5 h, 5 µM at PEPT1 was 30. Moreover, the Drug uptake in series [1] was determined as 23.4%; in series [2], 127%; in series [3], 114%; in series [4], 3.5%.
